{"source": "ChEMBL document CHEMBL4219255", "about": "“Targeting Transient Receptor Potential Vanilloid 1 (TRPV1) Channel Softly: The Discovery of Passerini Adducts as a Topical Treatment for Inflammatory Skin Disorders” (J Med Chem, 2018)", "key": {"[1]": {"molecular_target": "T1, Liver carboxylesterase 1 (CE1) (Homo sapiens, UniProt P23141)", "T1 sequence (P23141 whole entry)": "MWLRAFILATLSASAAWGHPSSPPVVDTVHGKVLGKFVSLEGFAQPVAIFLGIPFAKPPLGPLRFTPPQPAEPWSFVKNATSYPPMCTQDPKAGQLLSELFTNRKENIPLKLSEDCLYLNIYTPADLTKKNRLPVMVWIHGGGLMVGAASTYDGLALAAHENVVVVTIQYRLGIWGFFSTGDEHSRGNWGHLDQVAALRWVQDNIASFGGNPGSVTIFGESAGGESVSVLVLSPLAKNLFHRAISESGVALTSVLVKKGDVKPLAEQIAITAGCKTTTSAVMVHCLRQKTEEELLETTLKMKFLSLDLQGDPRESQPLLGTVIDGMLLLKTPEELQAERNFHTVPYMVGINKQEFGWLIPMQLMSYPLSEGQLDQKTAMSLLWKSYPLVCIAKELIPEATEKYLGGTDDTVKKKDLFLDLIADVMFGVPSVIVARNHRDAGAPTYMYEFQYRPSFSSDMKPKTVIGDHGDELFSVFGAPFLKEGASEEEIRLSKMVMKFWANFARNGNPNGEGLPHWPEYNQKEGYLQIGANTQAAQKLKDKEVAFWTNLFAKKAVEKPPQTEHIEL", "experiment": "Drug metabolism assessed as recombinant human CE1-mediated compound hydrolysis by measuring compound half life at 50 uM up to 30 mins by LC-UV analysis", "format": "ADME", "summary_of_the_method": "(§1)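 Recombinant human carboxylesterase isoforms 1 and 2 were each incubated with the test ester. Hydrolysis was followed by HPLC-UV, tracking the disappearance of the substrate over incubation time relative to the initial amount. Chromatograms were also checked for peaks of the expected hydrolysis metabolites.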"}, "[2]": {"molecular_target": "Transient receptor potential cation channel subfamily V member 1 (Rattus norvegicus) (UniProt O35433)", "sequence (O35433 whole entry)": "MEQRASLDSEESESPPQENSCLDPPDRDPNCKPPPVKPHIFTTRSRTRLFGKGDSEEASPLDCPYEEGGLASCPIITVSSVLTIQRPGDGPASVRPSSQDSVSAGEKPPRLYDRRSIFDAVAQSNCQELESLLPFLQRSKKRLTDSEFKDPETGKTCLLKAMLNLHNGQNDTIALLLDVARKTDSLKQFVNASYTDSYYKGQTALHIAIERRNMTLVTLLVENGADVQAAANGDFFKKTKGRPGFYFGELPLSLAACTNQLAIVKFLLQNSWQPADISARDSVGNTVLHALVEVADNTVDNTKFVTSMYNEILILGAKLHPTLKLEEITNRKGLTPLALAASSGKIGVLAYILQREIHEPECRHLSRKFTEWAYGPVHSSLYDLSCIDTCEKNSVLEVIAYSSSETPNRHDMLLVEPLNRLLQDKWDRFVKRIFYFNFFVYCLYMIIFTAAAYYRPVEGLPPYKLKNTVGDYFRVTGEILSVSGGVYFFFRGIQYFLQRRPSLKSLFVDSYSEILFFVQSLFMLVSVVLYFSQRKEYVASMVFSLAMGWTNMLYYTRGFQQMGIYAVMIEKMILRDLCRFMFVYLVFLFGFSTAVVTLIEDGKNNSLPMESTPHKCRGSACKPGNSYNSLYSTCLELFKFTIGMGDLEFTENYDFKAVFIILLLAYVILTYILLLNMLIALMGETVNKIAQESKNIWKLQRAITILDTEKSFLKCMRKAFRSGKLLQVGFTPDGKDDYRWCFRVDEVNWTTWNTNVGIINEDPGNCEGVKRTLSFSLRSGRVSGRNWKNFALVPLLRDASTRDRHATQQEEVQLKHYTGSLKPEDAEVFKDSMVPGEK", "experiment": "Inhibition of TRPV1 in Wistar rat neonatal dorsal root ganglia assessed as reduction in capsaicin-induced neuronal excitability by microelectrode array analysis"}, "[3]": {"molecular_target": "Transient receptor potential cation channel subfamily V member 1 (Homo sapiens, UniProt Q8NER1)", "sequence (Q8NER1 whole entry)": "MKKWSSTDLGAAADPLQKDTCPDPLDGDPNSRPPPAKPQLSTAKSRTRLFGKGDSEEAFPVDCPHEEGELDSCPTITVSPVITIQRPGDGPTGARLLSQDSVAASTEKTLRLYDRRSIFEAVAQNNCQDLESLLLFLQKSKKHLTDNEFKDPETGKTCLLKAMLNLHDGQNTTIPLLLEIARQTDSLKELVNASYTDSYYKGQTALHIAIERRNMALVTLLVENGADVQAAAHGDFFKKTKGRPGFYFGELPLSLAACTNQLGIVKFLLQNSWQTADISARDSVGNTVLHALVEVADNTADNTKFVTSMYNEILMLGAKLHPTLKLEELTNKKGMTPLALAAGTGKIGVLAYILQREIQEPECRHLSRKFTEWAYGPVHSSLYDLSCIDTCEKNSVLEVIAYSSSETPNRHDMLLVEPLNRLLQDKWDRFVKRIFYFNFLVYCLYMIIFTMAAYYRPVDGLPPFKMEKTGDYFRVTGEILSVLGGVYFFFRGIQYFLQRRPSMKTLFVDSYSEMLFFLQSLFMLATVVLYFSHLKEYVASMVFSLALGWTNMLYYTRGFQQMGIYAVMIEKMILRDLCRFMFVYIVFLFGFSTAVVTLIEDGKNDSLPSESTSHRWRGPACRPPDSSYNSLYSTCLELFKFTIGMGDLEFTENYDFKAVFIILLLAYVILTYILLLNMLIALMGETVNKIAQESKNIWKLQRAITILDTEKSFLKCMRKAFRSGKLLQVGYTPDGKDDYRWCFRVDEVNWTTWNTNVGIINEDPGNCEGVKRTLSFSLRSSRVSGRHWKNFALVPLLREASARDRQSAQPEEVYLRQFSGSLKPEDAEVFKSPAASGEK", "experiment": "Antagonist activity at TRPV1 (unknown origin) expressed in human SH-SY5Y cells assessed as inhibition of capsaicin-induced calcium increase after 25 mins by Fluo-4 NW dye-based fluorescence assay", "format": "cell-based"}, "[4]": {"experiment": "Drug metabolism in human liver cytosol assessed as glucuronide metabolite formation at 50 uM in presence of UDPGA after 60 mins by LC-ESI-MS analysis", "format": "ADME, subcellular", "conditions": "1 h"}, "[5]": {"experiment": "Drug metabolism in human HaCaT cells assessed as residual substrate levels at 25 uM up to 240 mins by HPLC-UV analysis", "format": "ADME, cell-based", "conditions": "read-out: Stability"}, "Mus musculus [6]": {"test_system": "Mus musculus", "experiment": "Analgesic activity in CFA-induced thermal hyperalgesia C57BL/6 mouse model assessed as reduction in CFA-induced ipsilateral paw withdrawal latency at 3 mg/kg, iv treated at 24 hrs post CFA injection measured at 60 to 90 mins post dose", "format": "functional, organism-based"}, "Mus musculus [7]": {"test_system": "Mus musculus", "experiment": "Antipruritic activity in C57BL/6 mouse non-histaminergic pruritus model assessed as reduction in chloroquine-induced licking behavior at 100 ug administered as intraplantar injection pretreated for 30 mins followed by chloroquine addition measured 10 to 20 mins post chloroquine instillation", "format": "functional, organism-based"}, "[8]": {"experiment": "Drug metabolism in human liver microsomes assessed as glucuronide metabolite formation at 50 uM in presence of UDPGA after 60 mins by LC-ESI-MS analysis", "format": "ADME, microsome", "conditions": "1 h"}, "[9]": {"molecular_target": "Transient receptor potential cation channel subfamily V member 1 (Rattus norvegicus) (UniProt O35433)", "experiment": "Modulatory activity against TRPV1 in Wistar rat neonatal dorsal root ganglia assessed as inhibition of capsaicin-evoked action potential at 10 uM by microelectrode array analysis relative to control", "summary_of_the_method": "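Capsaicin-evoked action potential firing recorded with test agent at 10 µM. Response expressed as the P2/P1 mean spike frequency ratio.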"}, "[10]": {"experiment": "Drug metabolism in human liver S9 fraction assessed as residual substrate levels at 50 uM up to 60 mins by HPLC-UV analysis", "format": "ADME, subcellular", "conditions": "read-out: Stability"}, "Mus musculus [11]": {"test_system": "Mus musculus", "experiment": "Analgesic activity in CFA-induced thermal hyperalgesia C57BL/6 mouse model assessed as reduction in CFA-induced ipsilateral paw withdrawal administered intravenously treated for 24 hrs post CFA injection", "format": "functional, organism-based"}, "Mus musculus [12]": {"test_system": "Mus musculus", "experiment": "Analgesic activity in CFA-induced thermal hyperalgesia C57BL/6 mouse model assessed as reduction in CFA-induced ipsilateral paw withdrawal latency at 10 mg/kg, iv treated at 24 hrs post CFA injection measured at 60 mins post dose", "format": "functional, organism-based"}, "Cocaine esterase (CE2)": {"molecular_target": "T2, Cocaine esterase (CE2) (Homo sapiens, UniProt O00748)", "T2 sequence (O00748 whole entry)": "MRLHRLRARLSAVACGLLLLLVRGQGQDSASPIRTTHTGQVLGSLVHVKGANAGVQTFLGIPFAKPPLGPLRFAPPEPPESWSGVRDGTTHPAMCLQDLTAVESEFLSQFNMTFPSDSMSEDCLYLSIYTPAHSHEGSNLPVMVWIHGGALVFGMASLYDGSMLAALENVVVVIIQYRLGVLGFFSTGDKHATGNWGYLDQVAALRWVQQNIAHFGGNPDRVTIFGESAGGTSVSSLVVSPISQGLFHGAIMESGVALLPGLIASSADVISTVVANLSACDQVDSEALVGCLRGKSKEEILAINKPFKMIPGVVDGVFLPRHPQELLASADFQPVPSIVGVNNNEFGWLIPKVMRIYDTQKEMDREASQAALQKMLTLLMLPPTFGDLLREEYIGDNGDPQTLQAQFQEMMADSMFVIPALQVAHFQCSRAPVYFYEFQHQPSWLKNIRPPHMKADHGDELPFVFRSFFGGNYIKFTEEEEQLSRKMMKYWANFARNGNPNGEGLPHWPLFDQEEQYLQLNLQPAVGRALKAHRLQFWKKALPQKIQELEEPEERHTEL", "experiment": "Drug metabolism assessed as recombinant human CE2-mediated compound hydrolysis by measuring compound half life at 50 uM up to 30 mins by LC-UV analysis", "format": "ADME", "summary_of_the_method": "as §1"}, "Mus musculus [13]": {"test_system": "Mus musculus", "experiment": "Analgesic activity in CFA-induced thermal hyperalgesia C57BL/6 mouse model assessed as reduction in latency time required to elicit paw withdrawal in response to radiant heat applied to the plantar surface of a hind paw at 10 to 100 ug administered as intraplantar injection treated at 24 hrs post CFA injection measured at 90 mins post dose", "format": "functional, organism-based"}, "[14]": {"experiment": "Drug metabolism in human liver microsomes assessed as sulfate conjugate formation at 50 uM in presence of UDPGA after 60 mins by LC-ESI-MS analysis", "format": "ADME, microsome", "conditions": "1 h"}, "Mus musculus [15]": {"test_system": "Mus musculus", "experiment": "Analgesic activity in CFA-induced thermal hyperalgesia C57BL/6 mouse model assessed as reduction in CFA-induced ipsilateral paw withdrawal latency at 1 mg/kg, iv treated at 24 hrs post CFA injection measured at 30 to 60 mins post dose", "format": "functional, organism-based"}, "Mus musculus [16]": {"test_system": "Mus musculus", "experiment": "Effect on thermal nociception of the contralateral paw in CFA-induced thermal hyperalgesia C57BL/6 mouse model at 1 to 10 mg/kg, iv treated at 24 hrs post CFA injection", "format": "ADME, organism-based", "conditions": "in vivo"}, "[17]": {"experiment": "Drug metabolism in human fibroblast cells assessed as residual substrate levels at 50 uM up to 120 mins by HPLC-UV analysis", "format": "ADME, cell-based", "conditions": "read-out: Stability"}, "Mus musculus [18]": {"test_system": "Mus musculus", "experiment": "Toxicity in C57BL/6 mouse assessed as change in body temperature at 10 mg/kg, iv after 120 mins", "format": "organism-based", "conditions": "in vivo, 2 h"}, "[19]": {"experiment": "Drug metabolism in human plasma assessed as residual substrate levels at 100 uM up to 20 mins by HPLC-UV analysis", "format": "ADME, cell-free", "conditions": "read-out: Stability"}}, "note": "Active and inactive are the calls of the source. The rule behind the calls is not given here."}
{"molecule": "CCCCCCCCCCCC(=O)OCC(=O)NCc1cc(OC)c(O)cc1I", "values": [{"measurement": "half-life at 50 µM", "setting": "[1]", "result": 27.2, "unit": "min"}, {"measurement": "inhibition", "setting": "[2]", "result": "Dose-dependent effect"}, {"measurement": "IC50", "setting": "[3]", "result": 0.93, "unit": "µM"}, {"measurement": "Drug metabolism", "setting": "[4]", "result": "Metabolite_Notdetected"}, {"measurement": "remaining at 4 h, 25 µM", "setting": "[5]", "result": 98.6, "unit": "%"}, {"measurement": "Activity", "setting": "Mus musculus [6]", "result": "Active"}, {"measurement": "Activity", "setting": "Mus musculus [7]", "result": "Active"}, {"measurement": "Drug metabolism", "setting": "[8]", "result": "Metabolite_Notdetected"}, {"measurement": "inhibition", "setting": "[9]", "result": 43, "unit": "%"}, {"measurement": "remaining at 1 h, 50 µM", "setting": "[10]", "result": 0, "unit": "%"}, {"measurement": "Activity", "setting": "Mus musculus [11]", "result": "Dose-dependent effect"}, {"measurement": "Activity", "setting": "Mus musculus [12]", "result": "Active"}, {"measurement": "half-life at 50 µM", "setting": "Cocaine esterase (CE2)", "result": 12.5, "unit": "min"}, {"measurement": "Activity", "setting": "Mus musculus [13]", "result": "Active"}, {"measurement": "Drug metabolism", "setting": "[14]", "result": "Metabolite_Notdetected"}, {"measurement": "Activity", "setting": "Mus musculus [15]", "result": "Active"}, {"measurement": "Activity", "setting": "Mus musculus [16]", "result": "Non-Toxic"}, {"measurement": "remaining at 2 h, 50 µM", "setting": "[17]", "result": 13.3, "unit": "%"}, {"measurement": "Activity", "setting": "Mus musculus [18]", "result": "Non-Toxic"}, {"measurement": "remaining at 20 min, 100 µM", "setting": "[19]", "result": 82, "unit": "%"}]}
